In ChEMBL document CHEMBL3046702, “Herbicidal, plant growth inhibitory, and cytotoxic activities of bismuthines containing aromatic heterocycles” (J Agric Food Chem, 2003):
pIC50: −log10 of the molar value. Calls of active or inactive are those of the source. No cut-off for these calls is given here.

Legend:
Trifolium pratense [1] = test: Herbicidal activity against Trifolium pratense var. Kenland (red clover) assessed as inhibition of seed germination after 48 hr; assay type: functional, organism-based; conditions: read-out: I50
Lactuca sativa [2] = test: Herbicidal activity against Lactuca sativa var.Roman (lettuce) assessed as inhibition of seed germination after 48 hr; assay type: functional, organism-based; conditions: read-out: I50
Lolium multiflorum [3] = test: Herbicidal activity against Lolium multiflorum var. Gulf (Italian ryegrass) assessed as inhibition of seed germination after 48 hr; assay type: functional, organism-based; conditions: read-out: I50
Artemia salina [4] = test: Toxicity in Artemia salina (brine shrimp) larvae assessed as mortality; assay type: organism-based; conditions: in vivo
Procedure, shortened: (§1)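 Brine shrimp lethality test on *Artemia salina* larvae, run across several concentrations up to a top level of 1000 µM. Mortality was scored at each concentration, and LC50 values in µM were derived from the concentration–mortality data.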

Artemia salina [5] = test: Toxicity in Artemia salina (brine shrimp) larvae assessed as mortality at 200 uM; assay type: organism-based; conditions: in vivo; procedure, shortened: as §1
Phaseolus vulgaris [6] = test: Herbicidal activity against Phaseolus vulgaris assessed as inhibition of mitochondrial oxygen uptake; assay type: functional, organism-based; conditions: read-out: I50
Artemia salina [7] = test: Toxicity in Artemia salina (brine shrimp) larvae assessed as mortality at 100 uM; assay type: organism-based; conditions: in vivo; procedure, shortened: as §1
Artemia salina [8] = test: Toxicity in Artemia salina (brine shrimp) larvae assessed as mortality at 500 to 1000 uM; assay type: organism-based; conditions: in vivo; procedure, shortened: as §1
Phaseolus vulgaris [9] = test: Herbicidal activity against Phaseolus vulgaris assessed as inhibition of seed respiration during germination; assay type: functional, organism-based; conditions: read-out: I50
Artemia salina [10] = test: Toxicity in Artemia salina (brine shrimp) larvae assessed as mortality at 20 uM; assay type: organism-based; conditions: in vivo; procedure, shortened: as §1
Trifolium pratense [11] = test: Herbicidal activity against Trifolium pratense var. Kenland (red clover) assessed as inhibition of seed respiration during germination after 72 hr by polarographic analysis; assay type: functional, organism-based; conditions: for pIC50: read-out: I50
Procedure, shortened: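 Red clover seeds were exposed to the bismuthines during germination, with respiration followed over the imbibition time. Values were taken at 72 h as the concentration giving 50% inhibition of seed respiration, using means of three experiments.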

Lactuca sativa [12] = test: Herbicidal activity against Lactuca sativa var.Roman (lettuce) seedlings assessed as shoot length at 5 uM after 120 hr (reference value: 27 to 31 mm); assay type: functional, organism-based
Lactuca sativa [13] = test: Herbicidal activity against Lactuca sativa var.Roman (lettuce) seedlings assessed as root length at 5 uM after 120 hr (reference value: 18 to 19 mm); assay type: functional, organism-based
Lolium multiflorum [14] = test: Herbicidal activity against Lolium multiflorum var. Gulf (Italian ryegrass) seedlings assessed as shoot length rate at 1 uM after 48 hr relative to control; assay type: functional, organism-based
Procedure, shortened: (§2)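 Italian ryegrass seedlings grown with 0, 0.5, 1, 3, 5, 7.5 or 10 µM of each bismuthine. Shoot and root lengths were measured at 48 h and expressed as a percentage of the average untreated control length.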

Lactuca sativa [15] = test: Herbicidal activity against Lactuca sativa var.Roman (lettuce) seedlings assessed as seed germination rate at 7.5 uM after 48 hr relative to control; assay type: functional, organism-based
Lolium multiflorum [16] = test: Herbicidal activity against Lolium multiflorum var. Gulf (Italian ryegrass) seedlings assessed as root length rate at 7.5 uM after 48 hr relative to control; assay type: functional, organism-based; procedure, shortened: as §2
[17] = system: Radical scavenging activity; test: Antioxidant activity assessed as DPPH free radical scavenging activity at 5 to 100 uM after 30 min by spectrophotometric analysis; assay type: functional
Procedure, shortened: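 DPPH reduction by the compounds was read spectrophotometrically at 517 nm after 30 min. 100% DMSO served as the blank and quercetin as the reference scavenger.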

Lactuca sativa [18] = test: Herbicidal activity against Lactuca sativa var.Roman (lettuce) seedlings assessed as seed germination rate at 5 uM after 48 hr relative to control; assay type: functional, organism-based
Lolium multiflorum [19] = test: Herbicidal activity against Lolium multiflorum var. Gulf (Italian ryegrass) assessed as inhibition of seed respiration during germination after 72 hr by polarographic analysis; assay type: functional, organism-based
Lolium multiflorum [20] = test: Herbicidal activity against Lolium multiflorum var. Gulf (Italian ryegrass) seedlings assessed as shoot length rate at 10 uM after 48 hr relative to control; assay type: functional, organism-based; procedure, shortened: as §2
Lactuca sativa [21] = test: Herbicidal activity against Lactuca sativa var.Roman (lettuce) seedlings assessed as seed germination rate at 10 uM after 48 hr relative to control; assay type: functional, organism-based
Lactuca sativa [22] = test: Herbicidal activity against Lactuca sativa var.Roman (lettuce) assessed as inhibition of seed germination at > 36.6 uM after 48 hr; assay type: functional, organism-based
Lolium multiflorum [23] = test: Herbicidal activity against Lolium multiflorum var. Gulf (Italian ryegrass) seedlings assessed as root length rate at 5 uM after 48 hr relative to control; assay type: functional, organism-based; procedure, shortened: as §2
Lolium multiflorum [24] = test: Herbicidal activity against Lolium multiflorum var. Gulf (Italian ryegrass) seedlings assessed as root length rate at 1 uM after 48 hr relative to control; assay type: functional, organism-based; procedure, shortened: as §2
Lolium multiflorum [25] = test: Herbicidal activity against Lolium multiflorum var. Gulf (Italian ryegrass) seedlings assessed as shoot length rate at 5 uM after 48 hr relative to control; assay type: functional, organism-based; procedure, shortened: as §2
Lolium multiflorum [26] = test: Herbicidal activity against Lolium multiflorum var. Gulf (Italian ryegrass) seedlings assessed as root length rate at 0.5 uM after 48 hr relative to control; assay type: functional, organism-based; procedure, shortened: as §2
Lactuca sativa [27] = test: Herbicidal activity against Lactuca sativa var.Roman (lettuce) seedlings assessed as root length at 25 uM after 120 hr (reference value: 18 to 19 mm); assay type: functional, organism-based
Lactuca sativa [28] = test: Herbicidal activity against Lactuca sativa var.Roman (lettuce) seedlings assessed as shoot length at 10 uM after 120 hr (reference value: 27 to 31 mm); assay type: functional, organism-based
Lactuca sativa [29] = test: Herbicidal activity against Lactuca sativa var.Roman (lettuce) seedlings assessed as root length at 75 uM after 120 hr (reference value: 18 to 19 mm); assay type: functional, organism-based
Lolium multiflorum [30] = test: Herbicidal activity against Lolium multiflorum var. Gulf (Italian ryegrass) seedlings assessed as shoot length rate at 3 uM after 48 hr relative to control; assay type: functional, organism-based; procedure, shortened: as §2
Lolium multiflorum [31] = test: Herbicidal activity against Lolium multiflorum var. Gulf (Italian ryegrass) seedlings assessed as shoot length rate at 7.5 uM after 48 hr relative to control; assay type: functional, organism-based; procedure, shortened: as §2
Lactuca sativa [32] = test: Herbicidal activity against Lactuca sativa var.Roman (lettuce) seedlings assessed as root length at 10 uM after 120 hr (reference value: 18 to 19 mm); assay type: functional, organism-based
Physalis ixocarpa = test: Herbicidal activity against Physalis ixocarpa assessed as inhibition of seed respiration during germination after 72 hr by polarographic analysis; assay type: functional, organism-based
Lactuca sativa [33] = test: Herbicidal activity against Lactuca sativa var.Roman (lettuce) seedlings assessed as seed germination rate at 1 uM after 48 hr relative to control; assay type: functional, organism-based
Lolium multiflorum [34] = test: Herbicidal activity against Lolium multiflorum var. Gulf (Italian ryegrass) seedlings assessed as root length rate at 3 uM after 48 hr relative to control; assay type: functional, organism-based; procedure, shortened: as §2
Lactuca sativa [35] = test: Herbicidal activity against Lactuca sativa var.Roman (lettuce) seedlings assessed as shoot length at 75 uM after 120 hr (reference value: 27 to 31 mm); assay type: functional, organism-based
Lactuca sativa [36] = test: Herbicidal activity against Lactuca sativa var.Roman (lettuce) seedlings assessed as root length at 50 uM after 120 hr (reference value: 18 to 19 mm); assay type: functional, organism-based
Lactuca sativa [37] = test: Herbicidal activity against Lactuca sativa var.Roman (lettuce) assessed as inhibition of seed germination at > 48.8 uM after 48 hr; assay type: functional, organism-based
Lactuca sativa [38] = test: Herbicidal activity against Lactuca sativa var.Roman (lettuce) seedlings assessed as seed germination rate at 3 uM after 48 hr relative to control; assay type: functional, organism-based
[39] = system: Radical scavenging activity; test: Antioxidant activity assessed as DPPH free radical scavenging activity at 5 to 100 uM after 30 min by TLC autographic assay; assay type: functional
Trifolium pratense [40] = test: Herbicidal activity against Trifolium pratense var. Kenland (red clover) assessed as inhibition of seed germination at > 18.3 uM after 48 hr; assay type: functional, organism-based
Lolium multiflorum [41] = test: Herbicidal activity against Lolium multiflorum var. Gulf (Italian ryegrass) seedlings assessed as shoot length rate at 0.5 uM after 48 hr relative to control; assay type: functional, organism-based; procedure, shortened: as §2
Lolium multiflorum [42] = test: Herbicidal activity against Lolium multiflorum var. Gulf (Italian ryegrass) seedlings assessed as root length rate at 10 uM after 48 hr relative to control; assay type: functional, organism-based; procedure, shortened: as §2
Lactuca sativa [43] = test: Herbicidal activity against Lactuca sativa var.Roman (lettuce) seedlings assessed as seed germination rate at 0.5 uM after 48 hr relative to control; assay type: functional, organism-based
Lactuca sativa [44] = test: Herbicidal activity against Lactuca sativa var.Roman (lettuce) seedlings assessed as inhibition of seed germination at 5 uM after 48 hr; assay type: functional, organism-based
Lactuca sativa [45] = test: Herbicidal activity against Lactuca sativa var.Roman (lettuce) seedlings assessed as shoot length at 50 uM after 120 hr (reference value: 27 to 31 mm); assay type: functional, organism-based
Lactuca sativa [46] = test: Herbicidal activity against Lactuca sativa var.Roman (lettuce) seedlings assessed as shoot length at 25 uM after 120 hr (reference value: 27 to 31 mm); assay type: functional, organism-based
Lactuca sativa [47] = test: Herbicidal activity against Lactuca sativa var.Roman (lettuce) seedlings assessed as growth inhibition at 5 uM after 120 hr; assay type: functional, organism-based

## TRIS(2-FURYL)BISMUTH [listing 1 of 2 here]
Trifolium pratense [1]
  pIC50: 5.34
Lactuca sativa [2]
  pIC50: 4.79
Lolium multiflorum [3]
  pIC50: 4.70
Artemia salina [4]
  LC50: 99 µM
Artemia salina [5]
  mortality: 68.96%
Phaseolus vulgaris [6]
  pIC50: 5.00
Artemia salina [7]
  mortality: 50.9%
Artemia salina [8]
  mortality: 100%
Phaseolus vulgaris [9]
  pIC50: 5.96
Artemia salina [10]
  mortality: 12.28%
Trifolium pratense [11]
  pIC50: 5.20

## TRIS(2-FURYL)BISMUTH [listing 2 of 2 here]
Lactuca sativa [12]
  Activity: 24 mm
Lactuca sativa [13]
  Activity: 32 mm
Lolium multiflorum [14]
  Activity: 75%
Lactuca sativa [15]
  Activity: 35%
Lolium multiflorum [16]
  Activity: 44%
[17]
  Activity: Active
Lactuca sativa [18]
  Activity: 70%
Lolium multiflorum [19]
  inhibition: inactive
Lolium multiflorum [20]
  Activity: 24%
Lactuca sativa [21]
  Activity: 35%
Lactuca sativa [22]
  inhibition: Active
Lolium multiflorum [23]
  Activity: 66%
Lolium multiflorum [24]
  Activity: 70%
Lolium multiflorum [25]
  Activity: 55%
Lolium multiflorum [26]
  Activity: 78%
Lactuca sativa [27]
  Activity: 0 mm
Lactuca sativa [28]
  Activity: 11 mm
Lactuca sativa [29]
  Activity: 0 mm
Lolium multiflorum [30]
  Activity: 79%
Lolium multiflorum [31]
  Activity: 53%
Lactuca sativa [32]
  Activity: 7 mm
Physalis ixocarpa
  inhibition: Active
Lactuca sativa [33]
  Activity: 95%
Lolium multiflorum [34]
  Activity: 86%
Lactuca sativa [35]
  Activity: 0 mm
Lactuca sativa [36]
  Activity: 0 mm
Lactuca sativa [37]
  inhibition: 100%
Lactuca sativa [38]
  Activity: 80%
[39]
  Activity: Active
Trifolium pratense [11]
  inhibition: Dose-dependent effect
Trifolium pratense [40]
  inhibition: 100%
Lolium multiflorum [41]
  Activity: 82%
Lolium multiflorum [42]
  Activity: 30%
Lactuca sativa [43]
  Activity: 95%

## TRIS(2-THIENYL)BISMUTH [listing 1 of 2 here]
Trifolium pratense [1]
  pIC50: 4.91
Lactuca sativa [2]
  pIC50: 4.30
Lolium multiflorum [3]
  pIC50: 4.44
Artemia salina [4]
  LC50: > 1000 µM
Phaseolus vulgaris [6]
  pIC50: 4.46
Trifolium pratense [11]
  pIC50: 4.87

## TRIS(2-THIENYL)BISMUTH [listing 2 of 2 here]
Lactuca sativa [44]
  inhibition: Active
Lactuca sativa [12]
  Activity: 33 mm
Lactuca sativa [13]
  Activity: 36 mm
Lolium multiflorum [14]
  Activity: 82%
Lactuca sativa [15]
  Activity: 70%
Lolium multiflorum [16]
  Activity: 50%
[17]
  Activity: Active
Lactuca sativa [18]
  Activity: 80%
Lolium multiflorum [19]
  inhibition: inactive
Lolium multiflorum [20]
  Activity: 37%
Lactuca sativa [45]
  Activity: 5 mm
Lactuca sativa [46]
  Activity: 7 mm
Lactuca sativa [21]
  Activity: 60%
Lolium multiflorum [23]
  Activity: 76%
Lolium multiflorum [24]
  Activity: 88%
Lolium multiflorum [25]
  Activity: 75%
Lolium multiflorum [26]
  Activity: 70%
Lactuca sativa [27]
  Activity: 3 mm
Lactuca sativa [28]
  Activity: 9 mm
Lactuca sativa [29]
  Activity: 0 mm
Lolium multiflorum [30]
  Activity: 71%
Lolium multiflorum [31]
  Activity: 46%
Lactuca sativa [32]
  Activity: 5 mm
Physalis ixocarpa
  inhibition: Active
Lactuca sativa [33]
  Activity: 90%
Lolium multiflorum [34]
  Activity: 52%
Lactuca sativa [47]
  inhibition: 30%
Lactuca sativa [35]
  Activity: 0 mm
Lactuca sativa [36]
  Activity: 2 mm
Lactuca sativa [38]
  Activity: 85%
[39]
  Activity: inactive
Trifolium pratense [11]
  inhibition: Dose-dependent effect
Lolium multiflorum [41]
  Activity: 84%
Lolium multiflorum [42]
  Activity: 30%
Lactuca sativa [43]
  Activity: 90%
